Source: ChEMBL document CHEMBL3621201, “Improving the Selectivity of Engineered Protease Inhibitors: Optimizing the P2 Prime Residue Using a Versatile Cyclic Peptide Library” (J Med Chem, 2015)
Calls of active or inactive are those of the source. The calls are words filed in the database; no cut-off is given here. Bridge positions count the residues as written; N and C are the ends. Peptide text beside a SMILES is read from it.

Tests used:
[1] = target: T1, Trypsin (Homo sapiens, UniProt P07477+P07478+P35030); assay: Inhibition of beta-trypsin (unknown origin) using Bz-FVRpNA substrate by spectrophotometry method; assay type: protein assay
Outline: (§1)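 Inhibition constants were measured in 0.1 M Tris pH 8.0, 0.1 M NaCl, 0.005% Triton X-100 with 100 µM peptide-pNA substrate. Protease-specific additives were also included. Absorbance at 405 nm was read every 10 s over 300 s. Rates were compared with no-inhibitor controls, and Morrison Ki was fitted by non-linear regression.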

[2] = target: T2, Plasminogen (Homo sapiens, UniProt P00747); assay: Inhibition of plasmin (unknown origin) using Ac-RM(O2)YRpNA substrate by spectrophotometry method; outline: as §1
[3] = target: T3, Prothrombin (Homo sapiens, UniProt P00734); assay: Inhibition of alpha-thrombin (unknown origin) using Ac-ATPRpNA substrate by spectrophotometry method; outline: as §1
[4] = target: T4, Kallikrein-5 (Homo sapiens, UniProt Q9Y337); assay: Inhibition of KLK5 (unknown origin) expressed in Pichia pastoris X33 using Ac-YRSR-pNA by spectrophotometry method; outline: as §1
T4 sequence (Q9Y337 whole entry): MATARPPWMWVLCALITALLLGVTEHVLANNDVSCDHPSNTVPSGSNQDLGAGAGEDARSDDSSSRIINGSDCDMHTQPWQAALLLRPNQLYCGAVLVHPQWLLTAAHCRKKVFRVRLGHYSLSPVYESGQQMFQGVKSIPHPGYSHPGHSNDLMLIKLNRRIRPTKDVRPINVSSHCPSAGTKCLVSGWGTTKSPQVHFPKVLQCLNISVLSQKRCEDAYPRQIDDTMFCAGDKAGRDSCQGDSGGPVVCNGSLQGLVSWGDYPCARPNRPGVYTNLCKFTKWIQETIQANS

[5] = target: T5, Kallikrein-4 (Homo sapiens, UniProt Q9Y5K2); assay: Inhibition of KLK4 (unknown origin) expressed in Sf9 cells using FVQRpNA substrate by spectrophotometry method; outline: as §1
[6] = target: T6, Suppressor of tumorigenicity 14 protein (Homo sapiens) (UniProt Q9Y5Y6); assay: Inhibition of matriptase (unknown origin) at 10 uM using Ac-RQFRpNA substrate by spectrophotometry method
T6 sequence (whole entry): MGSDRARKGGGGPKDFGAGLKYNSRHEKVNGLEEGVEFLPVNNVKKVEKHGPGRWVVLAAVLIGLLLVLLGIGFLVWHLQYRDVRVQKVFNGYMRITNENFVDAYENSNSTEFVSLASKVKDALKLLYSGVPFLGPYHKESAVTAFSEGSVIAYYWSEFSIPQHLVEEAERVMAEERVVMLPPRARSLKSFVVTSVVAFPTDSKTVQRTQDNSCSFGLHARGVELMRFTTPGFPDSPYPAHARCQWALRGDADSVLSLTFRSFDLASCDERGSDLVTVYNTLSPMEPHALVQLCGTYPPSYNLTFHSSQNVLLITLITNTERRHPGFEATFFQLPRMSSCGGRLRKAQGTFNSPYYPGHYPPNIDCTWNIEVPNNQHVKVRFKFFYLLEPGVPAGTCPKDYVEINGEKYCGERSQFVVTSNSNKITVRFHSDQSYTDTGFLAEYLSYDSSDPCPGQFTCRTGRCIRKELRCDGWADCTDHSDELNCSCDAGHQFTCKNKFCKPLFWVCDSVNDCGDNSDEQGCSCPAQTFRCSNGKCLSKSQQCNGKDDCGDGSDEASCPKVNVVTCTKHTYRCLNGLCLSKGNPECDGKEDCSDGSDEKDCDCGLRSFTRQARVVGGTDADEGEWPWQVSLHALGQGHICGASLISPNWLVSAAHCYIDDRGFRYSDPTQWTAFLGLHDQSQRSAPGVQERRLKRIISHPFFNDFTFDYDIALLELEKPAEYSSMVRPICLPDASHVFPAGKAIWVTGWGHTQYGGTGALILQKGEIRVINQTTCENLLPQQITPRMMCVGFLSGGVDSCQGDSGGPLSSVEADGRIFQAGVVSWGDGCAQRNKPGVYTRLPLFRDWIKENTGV

[7] = target: Coagulation factor XI (Homo sapiens) (UniProt P03951); assay: Inhibition of factor 11a (unknown origin) at 10 uM using Bz-FVRpNA substrate by spectrophotometry method
[8] = target: Serine protease 1 (Homo sapiens) (UniProt P07477); assay: Inhibition of beta-trypsin (unknown origin) at 25 nM using Bz-FVRpNA substrate by spectrophotometry method
[9] = target: Coagulation factor X (Homo sapiens) (UniProt P00742); assay: Inhibition of factor 10a (unknown origin) at 50 uM using Ac-QRSRpNA substrate by spectrophotometry method
[10] = target: T5, Kallikrein-4; assay: Inhibition of KLK4 (unknown origin) expressed in Sf9 cells at 25 nM using FVQRpNA substrate by spectrophotometry method
[11] = target: T2, Plasminogen; assay: Inhibition of plasmin (unknown origin) at 50 uM using Ac-RM(O2)YRpNA substrate by spectrophotometry method
[12] = target: T1, Trypsin; assay: Inhibition of trypsin (unknown origin); assay type: protein assay
[13] = species: Homo sapiens; assay: Inhibition of alpha chymotrypsin (unknown origin) at 25 uM using Ac-GRPY-pNA by spectrophotometry method
[14] = target: T7, Kallikrein-7 (Homo sapiens, UniProt P49862); assay: Inhibition of KLK7 (unknown origin) expressed in Pichia pastoris X33 using KHLY-pNA substrate by spectrophotometry method; outline: as §1
Target sequence in this assay (P49862 whole entry): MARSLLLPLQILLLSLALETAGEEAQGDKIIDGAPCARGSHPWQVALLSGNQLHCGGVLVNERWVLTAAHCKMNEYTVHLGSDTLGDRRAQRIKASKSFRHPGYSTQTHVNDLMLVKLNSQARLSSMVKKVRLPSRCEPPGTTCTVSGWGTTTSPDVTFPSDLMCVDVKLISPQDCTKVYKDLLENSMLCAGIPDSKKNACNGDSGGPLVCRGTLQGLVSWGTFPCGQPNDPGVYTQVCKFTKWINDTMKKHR

[15] = target: T8, Coagulation factor XII (Homo sapiens) (UniProt P00748); assay: Inhibition of factor 12a-alpha (unknown origin) at 10 uM using Ac-QRFRpNA substrate by spectrophotometry method
T8 sequence (whole entry): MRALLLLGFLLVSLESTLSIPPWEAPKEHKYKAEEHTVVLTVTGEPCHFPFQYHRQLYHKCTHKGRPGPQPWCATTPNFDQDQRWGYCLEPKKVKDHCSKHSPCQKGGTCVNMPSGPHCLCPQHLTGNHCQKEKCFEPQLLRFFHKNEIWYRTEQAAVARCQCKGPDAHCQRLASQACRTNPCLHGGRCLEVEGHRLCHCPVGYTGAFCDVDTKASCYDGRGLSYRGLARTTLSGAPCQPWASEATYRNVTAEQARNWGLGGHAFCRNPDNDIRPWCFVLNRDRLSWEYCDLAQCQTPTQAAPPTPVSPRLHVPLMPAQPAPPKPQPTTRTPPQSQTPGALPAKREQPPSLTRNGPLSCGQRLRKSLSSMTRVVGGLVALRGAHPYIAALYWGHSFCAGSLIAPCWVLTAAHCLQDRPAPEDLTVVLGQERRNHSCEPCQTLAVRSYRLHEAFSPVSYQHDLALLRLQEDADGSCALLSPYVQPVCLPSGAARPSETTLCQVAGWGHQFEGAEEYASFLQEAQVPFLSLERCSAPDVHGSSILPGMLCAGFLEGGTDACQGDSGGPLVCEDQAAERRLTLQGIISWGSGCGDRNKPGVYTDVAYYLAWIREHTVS

[16] = target: Kallikrein-5 (Homo sapiens) (UniProt Q9Y337); assay: Inhibition of KLK5 (unknown origin) expressed in Pichia pastoris X33 at 50 nM using Ac-YRSR-pNA by spectrophotometry method
[17] = target: T7, Kallikrein-7; assay: Inhibition of KLK7 (unknown origin) expressed in Pichia pastoris X33 at 200 nM using KHLY-pNA substrate by spectrophotometry method
Target sequence in this assay (P49862 30-253 limits assumed): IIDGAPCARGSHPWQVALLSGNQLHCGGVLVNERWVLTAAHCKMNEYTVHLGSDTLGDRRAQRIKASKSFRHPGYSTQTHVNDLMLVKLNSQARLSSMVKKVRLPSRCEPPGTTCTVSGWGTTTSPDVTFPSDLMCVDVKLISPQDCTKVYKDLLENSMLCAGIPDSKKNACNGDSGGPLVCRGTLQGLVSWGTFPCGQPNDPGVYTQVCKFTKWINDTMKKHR

[18] = target: T3, Prothrombin; assay: Inhibition of alpha-thrombin (unknown origin) at 25 uM using Ac-ATPRpNA substrate by spectrophotometry method

T2 sequence (P00747 97-580 limits assumed): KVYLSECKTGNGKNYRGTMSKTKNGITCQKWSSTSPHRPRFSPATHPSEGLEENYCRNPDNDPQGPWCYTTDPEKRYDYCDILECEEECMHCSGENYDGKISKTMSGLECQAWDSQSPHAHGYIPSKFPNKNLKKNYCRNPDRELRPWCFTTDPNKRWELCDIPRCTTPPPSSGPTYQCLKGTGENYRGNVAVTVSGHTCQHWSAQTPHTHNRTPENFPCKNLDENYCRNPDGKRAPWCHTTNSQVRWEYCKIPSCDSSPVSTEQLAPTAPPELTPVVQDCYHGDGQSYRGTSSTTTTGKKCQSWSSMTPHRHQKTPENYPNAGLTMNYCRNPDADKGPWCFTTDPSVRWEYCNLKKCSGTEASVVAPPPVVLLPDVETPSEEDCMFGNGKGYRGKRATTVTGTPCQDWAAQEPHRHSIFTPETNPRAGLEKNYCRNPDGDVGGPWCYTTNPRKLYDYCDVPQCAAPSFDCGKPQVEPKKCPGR
T2 sequence (P00747 581-810 limits assumed): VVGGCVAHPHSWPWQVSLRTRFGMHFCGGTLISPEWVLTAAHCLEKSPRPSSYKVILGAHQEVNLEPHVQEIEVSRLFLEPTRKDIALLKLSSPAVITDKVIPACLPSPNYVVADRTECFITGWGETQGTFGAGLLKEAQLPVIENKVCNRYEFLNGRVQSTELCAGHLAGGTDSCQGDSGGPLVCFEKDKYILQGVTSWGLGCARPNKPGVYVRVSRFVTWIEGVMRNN
T5 sequence (Q9Y5K2 whole entry): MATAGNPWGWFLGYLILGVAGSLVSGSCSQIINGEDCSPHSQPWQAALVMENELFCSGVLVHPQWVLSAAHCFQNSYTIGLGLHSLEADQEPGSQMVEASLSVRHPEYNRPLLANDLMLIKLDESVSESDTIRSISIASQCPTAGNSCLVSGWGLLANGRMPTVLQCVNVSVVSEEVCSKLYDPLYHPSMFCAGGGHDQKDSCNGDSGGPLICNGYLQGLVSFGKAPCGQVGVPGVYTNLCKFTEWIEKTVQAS
Sequence of Coagulation factor XI (Homo sapiens) (P03951 19-387 limits assumed): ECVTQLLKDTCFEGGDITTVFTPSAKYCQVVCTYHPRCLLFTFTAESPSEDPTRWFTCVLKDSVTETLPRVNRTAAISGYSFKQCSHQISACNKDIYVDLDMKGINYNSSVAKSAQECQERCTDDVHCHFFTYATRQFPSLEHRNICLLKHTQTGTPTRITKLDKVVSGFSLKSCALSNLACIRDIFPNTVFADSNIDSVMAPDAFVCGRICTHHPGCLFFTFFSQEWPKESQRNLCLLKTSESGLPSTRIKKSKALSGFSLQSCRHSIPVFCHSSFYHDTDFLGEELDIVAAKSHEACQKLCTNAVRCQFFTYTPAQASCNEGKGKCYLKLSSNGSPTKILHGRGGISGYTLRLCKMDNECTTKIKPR
Sequence of Coagulation factor XI (Homo sapiens) (P03951 388-625 limits assumed): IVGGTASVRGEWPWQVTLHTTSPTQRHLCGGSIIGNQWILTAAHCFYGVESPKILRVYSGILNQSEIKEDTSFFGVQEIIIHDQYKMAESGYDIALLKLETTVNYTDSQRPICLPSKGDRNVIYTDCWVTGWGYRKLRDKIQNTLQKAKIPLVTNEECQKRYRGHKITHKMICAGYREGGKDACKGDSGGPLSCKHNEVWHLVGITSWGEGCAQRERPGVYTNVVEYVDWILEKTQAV
Sequence of Coagulation factor X (Homo sapiens) (P00742 41-179 limits assumed): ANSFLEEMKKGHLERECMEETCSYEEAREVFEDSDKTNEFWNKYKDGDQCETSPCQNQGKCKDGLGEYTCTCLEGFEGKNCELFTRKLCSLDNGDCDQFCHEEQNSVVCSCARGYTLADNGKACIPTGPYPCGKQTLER
Sequence of Coagulation factor X (Homo sapiens) (P00742 235-488 limits assumed): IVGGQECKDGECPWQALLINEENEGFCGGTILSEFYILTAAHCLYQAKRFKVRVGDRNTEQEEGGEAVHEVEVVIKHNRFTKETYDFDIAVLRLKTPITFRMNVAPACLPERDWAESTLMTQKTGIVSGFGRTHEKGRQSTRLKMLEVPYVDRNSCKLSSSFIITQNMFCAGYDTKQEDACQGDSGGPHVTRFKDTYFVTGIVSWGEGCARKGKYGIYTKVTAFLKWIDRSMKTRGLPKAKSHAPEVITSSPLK
Sequence of Serine protease 1 (Homo sapiens) (P07477 whole entry): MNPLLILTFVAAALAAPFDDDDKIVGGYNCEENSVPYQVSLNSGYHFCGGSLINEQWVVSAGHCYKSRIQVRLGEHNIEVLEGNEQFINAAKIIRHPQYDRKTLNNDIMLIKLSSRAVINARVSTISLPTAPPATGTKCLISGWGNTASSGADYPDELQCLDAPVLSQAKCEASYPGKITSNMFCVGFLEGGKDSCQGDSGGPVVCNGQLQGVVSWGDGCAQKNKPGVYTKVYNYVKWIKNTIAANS

| Compound | Ki [1] | Ki [2] | Ki [3] | Ki [4] | inhibition [6] | inhibition [10] | other results |
| --- | --- | --- | --- | --- | --- | --- | --- |
| CC[C@H](C)[C@@H]1NC(=O)[C@@H]2CCCN2C(=O)[C@@H]2CCCN2C(=O)[C@H]([C@@H](C)CC)NC(=O)[C@H](CO)NC(=O)[C@H](CCCNC(=N)N)NC(=O)[C@H]([C@@H](C)O)NC(=O)[C@@H]2CSSC[C@H](NC1=O)C(=O)N[C@@H](Cc1ccccc1)C(=O)N1CCC[C@H]1C(=O)N[C@H](C(=O)O)CC(=O)NCC(=O)N[C@@H](CCCNC(=N)N)C(=O)N2 (GRCTRSIPPICFPD-OH; disulfide 3-11; lactam N-14) | 0.03 nM | 121 nM | 381 nM |  |  |  |  |
| CC[C@H](C)[C@@H]1NC(=O)[C@@H]2CCCN2C(=O)[C@@H]2CCCN2C(=O)[C@H](Cc2ccc(O)cc2)NC(=O)[C@H](CO)NC(=O)[C@H](CCCNC(=N)N)NC(=O)[C@H]([C@@H](C)O)NC(=O)[C@@H]2CSSC[C@H](NC1=O)C(=O)N[C@@H](Cc1ccccc1)C(=O)N1CCC[C@H]1C(=O)N[C@H](C(=O)O)CC(=O)NCC(=O)N[C@@H](CCCNC(=N)N)C(=O)N2 (GRCTRSYPPICFPD-OH; disulfide 3-11; lactam N-14) | 0.16 nM | 549 nM | 214 nM |  |  |  |  |
| C[C@@H](O)[C@@H]1NC(=O)[C@@H](NC(=O)[C@H](CCCNC(=N)N)NC(=O)CN)CSSC[C@@H](C(=O)N[C@@H](Cc2cnc[nH]2)C(=O)O)NC(=O)[C@H](CCCNC(=N)N)NC(=O)[C@@H]2CCCN2C(=O)[C@@H]2CCCN2C(=O)[C@H](CC(=O)O)NC(=O)[C@H](CO)NC(=O)[C@H](CCCCN)NC1=O (H-GRCTKSDPPRCH-OH; disulfide 3-11) | 2830 nM | 17100 nM | > 50000 nM |  |  |  |  |
| CC[C@H](C)[C@@H]1NC(=O)[C@@H]2CSSC[C@H](NC(=O)[C@H]([C@@H](C)CC)NC(=O)[C@@H]3CCCN3C(=O)[C@@H]3CCCN3C(=O)[C@H](CCCCN)NC(=O)[C@H](CO)NC(=O)[C@H](CCCNC(=N)N)NC1=O)C(=O)N[C@@H](CC(N)=O)C(=O)N1CCC[C@H]1C(=O)N[C@@H](CC(N)=O)C(=O)NCC(=O)N[C@@H](Cc1c[nH]c3ccccc13)C(=O)N2 (cyclo(CIRSKPPICNPNGW); disulfide 1-9) | 3200 nM |  |  | > 50000 nM |  |  | Ki [5]: 19.9 nM |
| CC[C@H](C)[C@@H]1NC(=O)[C@@H]2CCCN2C(=O)[C@@H]2CCCN2C(=O)[C@H](Cc2ccc(O)cc2)NC(=O)[C@H](CO)NC(=O)[C@H](CCCNC(=N)N)NC(=O)[C@H]([C@@H](C)O)NC(=O)[C@@H]2CSSC[C@H](NC1=O)C(=O)N[C@@H](CC(N)=O)C(=O)N1CCC[C@H]1C(=O)N[C@@H](CC(N)=O)C(=O)NCC(=O)N[C@@H]([C@@H](C)O)C(=O)N2 (cyclo(CNPNGTCTRSYPPI); disulfide 1-7) |  |  |  |  |  |  | inhibition [16]: Active; inhibition [9]: 26%; inhibition [15]: 75%; inhibition [18]: 62% |

More lines, main results first:

| Ki [1] | Ki [2] | Ki [3] | Ki [4] | inhibition [6] | inhibition [10] | Compound | other results |
| --- | --- | --- | --- | --- | --- | --- | --- |
| 379 nM |  |  | 362 nM |  |  | CC[C@H](C)[C@@H]1NC(=O)[C@@H]2CSSC[C@H](NC(=O)[C@H]([C@@H](C)CC)NC(=O)[C@@H]3CCCN3C(=O)[C@@H]3CCCN3C(=O)[C@H]([C@@H](C)CC)NC(=O)[C@H](CO)NC(=O)[C@H](CCCNC(=N)N)NC1=O)C(=O)N[C@@H](CC(N)=O)C(=O)N1CCC[C@H]1C(=O)N[C@@H](CC(N)=O)C(=O)NCC(=O)N[C@@H](Cc1c[nH]c3ccccc13)C(=O)N2 (cyclo(CIRSIPPICNPNGW); disulfide 1-9) | Ki [5]: 9 nM |
|  |  |  |  | 29% | inactive | CC[C@H](C)[C@@H]1NC(=O)[C@@H]2CCCN2C(=O)[C@@H]2CCCN2C(=O)[C@H](CC(=O)O)NC(=O)[C@H](CO)NC(=O)[C@H](CCCNC(=N)N)NC(=O)[C@H]([C@@H](C)O)NC(=O)[C@@H]2CSSC[C@H](NC1=O)C(=O)N[C@@H](CC(N)=O)C(=O)N1CCC[C@H]1C(=O)N[C@@H](CC(N)=O)C(=O)NCC(=O)N[C@@H]([C@@H](C)O)C(=O)N2 (cyclo(CNPNGTCTRSDPPI); disulfide 1-7) | inhibition [7]: 34%; inhibition [8]: inactive; inhibition [9]: 31% |
|  |  |  | 2.1 nM | 41% | Active | CC[C@H](C)[C@@H]1NC(=O)[C@@H]2CCCN2C(=O)[C@@H]2CCCN2C(=O)[C@H]([C@@H](C)CC)NC(=O)[C@H](CO)NC(=O)[C@H](CCCNC(=N)N)NC(=O)[C@H]([C@@H](C)O)NC(=O)[C@@H]2CSSC[C@H](NC1=O)C(=O)N[C@@H](CC(N)=O)C(=O)N1CCC[C@H]1C(=O)N[C@@H](CC(N)=O)C(=O)NCC(=O)N[C@@H]([C@@H](C)O)C(=O)N2 (cyclo(CNPNGTCTRSIPPI); disulfide 1-7) | inhibition [7]: 47%; inhibition [11]: 50%; Ki [12]: 0.7 nM; inhibition [8]: 80%; inhibition [13]: 60%; Ki [14]: 16.8 nM; inhibition [15]: 85% |
|  |  |  | 5.2 nM | 37% | Active | CC[C@H](C)[C@@H]1NC(=O)[C@@H]2CCCN2C(=O)[C@@H]2CCCN2C(=O)[C@H](CC(N)=O)NC(=O)[C@H](CO)NC(=O)[C@H](CCCNC(=N)N)NC(=O)[C@H]([C@@H](C)O)NC(=O)[C@@H]2CSSC[C@H](NC1=O)C(=O)N[C@@H](CC(N)=O)C(=O)N1CCC[C@H]1C(=O)N[C@@H](CC(N)=O)C(=O)NCC(=O)N[C@@H]([C@@H](C)O)C(=O)N2 (cyclo(CNPNGTCTRSNPPI); disulfide 1-7) | inhibition [16]: 93%; Ki [14]: 0.8 nM; inhibition [17]: 97%; inhibition [18]: 49% |
